The text below walks through data of ChEMBL document CHEMBL4371014, “Novel Allosteric Ligands of γ-Aminobutyric Acid Transporter 1 (GAT1) by MS Based Screening of Pseudostatic Hydrazone Libraries” (J Med Chem, 2018).

Each structure is given as a SMILES string. Active and inactive are the calls of the source. The calls are words filed in the database; no cut-off is given here.

For the first test, the target named is Sodium- and chloride-dependent GABA transporter 1 (Mus musculus) (UniProt P31648). Description: Inhibition of NO711 binding to mouse GAT1 expressed in HEK293 cell membranes assessed as residual binding at 1 uM preincubated for 4 hrs followed by NO711 addition and measured after 40 mins by LC-ESI-MS/MS analysis relative to control. The method, boiled down: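 Single hydrazones formed in situ in the presence of mouse GAT1 from one aldehyde (1.0 µM) and hydrazine (200 µM). Formation ran 4 h, then NO711 MS marker was added for 40 min. Specifically bound NO711 was freed from the target and quantified by LC-ESI-MS/MS. Results are % remaining specific binding, means±SD of four replicates.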
As for `O=C(O)[C@H]1CNC[C@@H](CCN/N=C/c2ccc(-c3ccc(Cl)cc3Cl)o2)C1` (racemic), the Activity amounted to 41%.

For the compound `O=C(O)[C@H]1CNC[C@@H](CN/N=C/c2ccc(-c3cc(C(F)(F)F)ccc3Cl)o2)C1` (racemic), the Activity was found to be 38%. `O=C(O)[C@H]1CNC[C@@H](CN/N=C/c2ccc3ccccc3n2)C1` (racemic): the Activity turned out to be 81%. Consider `O=C(O)[C@H]1CNC[C@@H](CCN/N=C/c2ccc(-c3ccn[nH]3)o2)C1` (racemic), for which the Activity worked out at 72%.

Take `O=C(O)[C@H]1CNC[C@@H](CN/N=C/c2cnc(-c3ccccc3)nc2)C1` (racemic): the Activity worked out at 55%. Take `Cc1ccccc1-c1ccsc1C=O`: the Activity was 93%. For the compound `O=Cc1ccc(-c2ccc(Br)cc2)o1`, the Activity came to 97%.

In the case of `O=C(O)[C@H]1CNC[C@H](CCN/N=C/c2csc3ccccc23)C1` (racemic), the Activity was over 50%. Still for that read-out and setting: under `O=C(O)[C@H]1CNC[C@@H](CN/N=C/c2ccc(-c3cccc(C(F)(F)F)c3)o2)C1` (racemic) stands 38%; under `O=C(O)[C@H]1CNC[C@@H](CCN/N=C/c2ccc(-c3ccccc3OC(F)(F)F)o2)C1` (racemic), 59%; under `O=C(O)[C@H]1CNC[C@@H](CCN/N=C/c2ccc(-c3cccc(C(F)(F)F)c3)o2)C1` (racemic), 70%.

In the case of `O=C(O)[C@H]1CNC[C@@H](CN/N=C/c2ccc(-c3ccccc3)o2)C1` (racemic), the Activity was 68%.

Turning to `O=C(O)[C@H]1CNC[C@@H](CCN/N=C/c2ccc(-c3cccc4ccccc34)o2)C1` (racemic), the Activity came to 58%. With `O=C(O)[C@H]1CNC[C@H](CCN/N=C/c2ccc(-c3ccc(C(F)(F)F)cc3Cl)o2)C1` (racemic), the Activity was over 50%. In the case of `O=C(O)[C@H]1CNC[C@@H](CCN/N=C/c2ccc(-c3ccc(Cl)cc3)o2)C1` (racemic), the Activity stood at 62%. With `O=C(O)[C@H]1CNC[C@H](CCN/N=C/c2ccccc2-n2cccc2)C1` (racemic), the Activity is over 50%.

For `O=C(O)[C@H]1CNC[C@@H](CN/N=C/c2ccc(-c3ccc(Cl)cc3)o2)C1` (racemic), the Activity was 56%.

For the compound `O=C(O)[C@H]1CNC[C@@H](CN/N=C/c2ccc(-c3ccc(F)c(C(F)(F)F)c3)o2)C1` (racemic), the Activity stood at 36%. Turning to `O=C(O)[C@H]1CNC[C@@H](CN/N=C/c2cccc(-c3ccc(F)cc3)c2)C1` (racemic), the Activity worked out at 50%. With `Cc1ccsc1-c1sc(/C=N/NCC[C@H]2CNC[C@H](C(=O)O)C2)cc1C` (racemic), the Activity was over 50%. As to `O=Cc1ccc(Br)o1`, the Activity turned out to be 127%. In the case of `Cc1ccsc1-c1sc(/C=N/NCC[C@@H]2CNC[C@H](C(=O)O)C2)cc1C` (racemic), the Activity was determined as 79%. `O=C(O)[C@H]1CNC[C@@H](CN/N=C/c2ccccc2-c2cccc(F)c2F)C1` (racemic): the Activity is 58%. Take `O=C(O)[C@H]1CNC[C@@H](CCN/N=C/c2ccccc2-c2ccsc2)C1` (racemic): the Activity was 80%. With `O=C(O)[C@H]1CNC[C@@H](CN/N=C/c2cnc(-c3ccccc3F)nc2)C1` (racemic), the Activity is 68%. For the compound `O=C(O)[C@H]1CNC[C@@H](CN/N=C/c2cccn2-c2ccc(C(F)(F)F)cc2)C1` (racemic), the Activity came out at 75%. As for `O=C(O)[C@H]1CNC[C@H](CN/N=C/c2ccc(C#Cc3ccccc3)s2)C1` (racemic), the Activity was over 50%. `O=Cc1ccccc1-c1cc(F)cc(F)c1`: the Activity came to 112%. In the case of `COc1cccc(F)c1-c1ccccc1C=O`, the Activity was found to be 112%. For `O=Cc1cnc(-c2ccccc2)nc1`, the Activity turned out to be 113%. On to `O=C(O)[C@H]1CNC[C@H](CN/N=C/c2ccccc2-n2cccc2)C1` (racemic), for which the Activity was over 50%.

Turning to `Cc1ccc(-c2cccc(/C=N/NC[C@@H]3CNC[C@H](C(=O)O)C3)c2)cc1` (racemic), the Activity is 61%. With `O=Cc1cnc(-c2ccccc2F)nc1`, the Activity was 116%. For `O=C(O)[C@H]1CNC[C@@H](CCN/N=C/c2sccc2-n2cccc2)C1` (racemic), the Activity is 72%. With `O=Cc1ccc(-c2ccc(Cl)cc2Cl)o1`, the Activity was 97%.

As for `O=Cc1sccc1-c1ccc(C(F)(F)F)cc1C(F)(F)F`, the Activity is 129%. In the case of `O=Cc1ccco1`, the Activity stood at 107%. Same read-out and setting: under `Cn1cnnc1Sc1ccc(C=O)o1` stands 86%; under `Cc1cccc2cc(/C=N/NCC[C@@H]3CNC[C@H](C(=O)O)C3)c(Cl)nc12` (racemic), 62%.

For `O=C(O)[C@H]1CNC[C@H](CN/N=C/c2sccc2-n2cccc2)C1` (racemic), the Activity is over 50%.

With `O=Cc1ccccc1-n1cccc1`, the Activity turned out to be 92%.

For `O=C(O)[C@H]1CNC[C@@H](CN/N=C/c2cnc(SCc3ccccc3)nc2)C1` (racemic), the Activity was 53%. Take `O=C(O)[C@H]1CNC[C@@H](CCN/N=C/c2ccc(-c3ccc(Cl)cc3F)o2)C1` (racemic): the Activity was 64%. The same measure, in the same setting: under `O=C(O)[C@H]1CNC[C@@H](CN/N=C/c2cnc(NCc3ccccc3)nc2)C1` (racemic) stands 60%; under `O=Cc1ccccc1-c1cccs1`, 107%; under `Cc1ccsc1-c1sc(C=O)cc1C`, 106%. Still for that read-out and setting: the value for `O=Cc1ccccc1-c1cccnc1` was 119%. Turning to `O=Cc1ccccc1-c1cccc(F)c1F`, the Activity stood at 107%. As to `Cc1ccc(-c2ccsc2/C=N/NCC[C@@H]2CNC[C@H](C(=O)O)C2)cc1` (racemic), the Activity amounted to 83%. For the compound `O=C(O)[C@H]1CNC[C@@H](CN/N=C/c2ccnc3ccccc23)C1` (racemic), the Activity turned out to be 74%.

As to `Cc1ccsc1-c1sc(/C=N/NC[C@H]2CNC[C@H](C(=O)O)C2)cc1C` (racemic), the Activity was over 50%.

For the compound `O=C(O)[C@H]1CNC[C@H](CCN/N=C/c2ccc(C#Cc3ccccc3)s2)C1` (racemic), the Activity is over 50%. Turning to `O=Cc1ccccc1-c1ccsc1`, the Activity came to 106%. As to `O=Cc1ccc(-c2ccc(Cl)cc2F)o1`, the Activity came to 97%. As to `O=C(O)[C@H]1CNC[C@@H](CCN/N=C/c2cccn2-c2ccc(C(F)(F)F)cc2)C1` (racemic), the Activity was determined as 74%. Regarding `O=C(O)[C@H]1CNC[C@@H](CCN/N=C/c2ccc(-c3ccc(Br)cc3)o2)C1` (racemic), the Activity worked out at 65%. The same measure, in the same setting: under `Cc1cccc2cc(C=O)c(Cl)nc12` stands 103%; under `O=C(O)[C@H]1CNC[C@@H](CN/N=C/c2ccccc2-c2cc(F)ccc2F)C1` (racemic), 73%. On to `COc1ccc(/C=N/NC[C@@H]2CNC[C@H](C(=O)O)C2)cc1` (racemic), for which the Activity worked out at 85%. With `O=Cc1cnc(-c2cccc3ccccc23)nc1`, the Activity amounted to 124%. Still for that read-out and setting: under `O=Cc1sccc1-c1ccc(Cl)cc1` stands 113%. For the compound `O=C(O)[C@H]1CNC[C@@H](CCN/N=C/c2ccc(-c3ccc(C(F)(F)F)cc3Cl)o2)C1` (racemic), the Activity came to 47%. With `O=C(O)[C@H]1CNC[C@@H](CCN/N=C/c2ccc(-c3ccccc3Cl)o2)C1` (racemic), the Activity turned out to be 52%. Consider `O=C(O)[C@H]1CNC[C@@H](CCN/N=C/c2ccc(-c3cc(C(F)(F)F)ccc3Cl)o2)C1` (racemic), for which the Activity was determined as 54%. Regarding `O=C(O)[C@H]1CNC[C@@H](CN/N=C/c2cnc(-c3cccs3)nc2)C1` (racemic), the Activity turned out to be 60%. With `O=C(O)[C@H]1CNC[C@@H](CN/N=C/c2sccc2-c2ccccc2F)C1` (racemic), the Activity came out at 84%.

The target of a further test is T1, GABA transporter 4 (Mus musculus) (UniProt P31650).
T1 sequence (whole entry): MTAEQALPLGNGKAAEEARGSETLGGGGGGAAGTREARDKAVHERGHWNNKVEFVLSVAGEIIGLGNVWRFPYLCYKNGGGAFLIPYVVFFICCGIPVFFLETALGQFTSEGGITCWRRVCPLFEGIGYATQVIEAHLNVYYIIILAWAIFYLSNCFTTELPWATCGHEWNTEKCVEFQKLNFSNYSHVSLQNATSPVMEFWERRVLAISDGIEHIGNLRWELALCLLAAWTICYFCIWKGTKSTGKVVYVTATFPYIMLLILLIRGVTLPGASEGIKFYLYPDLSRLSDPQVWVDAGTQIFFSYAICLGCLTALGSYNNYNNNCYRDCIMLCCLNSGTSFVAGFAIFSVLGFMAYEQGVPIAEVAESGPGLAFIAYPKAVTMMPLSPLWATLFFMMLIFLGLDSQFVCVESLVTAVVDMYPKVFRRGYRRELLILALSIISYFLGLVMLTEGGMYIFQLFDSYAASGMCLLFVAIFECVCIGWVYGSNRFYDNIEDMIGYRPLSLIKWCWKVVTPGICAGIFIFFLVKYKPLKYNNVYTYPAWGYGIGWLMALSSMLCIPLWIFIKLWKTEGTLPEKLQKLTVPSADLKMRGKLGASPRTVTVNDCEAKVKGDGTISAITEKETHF
The experiment in a line: Inhibition of mouse GAT4 expressed in HEK293 cells assessed as reduction in [3H]GABA uptake at 100 uM preincubated for 25 mins followed by [3H]GABA addition and measured after 4 mins by liquid scintillation counting method relative to control. It counts as cell-based.
Take `O=C(O)[C@H]1CNC[C@@H](CN/N=C/c2ccc(-c3cc(C(F)(F)F)ccc3Cl)o2)C1` (racemic): the inhibition (commonly the relative decrease from the control value, in per cent) was 57%.

The target of the next test is Sodium- and chloride-dependent GABA transporter 1 (Homo sapiens) (UniProt P30531). Description: Inhibition of human GAT1 expressed in HEK293 cells assessed as reduction in [3H]GABA uptake preincubated for 25 mins followed by [3H]GABA addition and measured after 4 mins by liquid scintillation counting method. It counts as cell-based.
Sequence of Sodium- and chloride-dependent GABA transporter 1 (Homo sapiens) (P30531 whole entry, looked up): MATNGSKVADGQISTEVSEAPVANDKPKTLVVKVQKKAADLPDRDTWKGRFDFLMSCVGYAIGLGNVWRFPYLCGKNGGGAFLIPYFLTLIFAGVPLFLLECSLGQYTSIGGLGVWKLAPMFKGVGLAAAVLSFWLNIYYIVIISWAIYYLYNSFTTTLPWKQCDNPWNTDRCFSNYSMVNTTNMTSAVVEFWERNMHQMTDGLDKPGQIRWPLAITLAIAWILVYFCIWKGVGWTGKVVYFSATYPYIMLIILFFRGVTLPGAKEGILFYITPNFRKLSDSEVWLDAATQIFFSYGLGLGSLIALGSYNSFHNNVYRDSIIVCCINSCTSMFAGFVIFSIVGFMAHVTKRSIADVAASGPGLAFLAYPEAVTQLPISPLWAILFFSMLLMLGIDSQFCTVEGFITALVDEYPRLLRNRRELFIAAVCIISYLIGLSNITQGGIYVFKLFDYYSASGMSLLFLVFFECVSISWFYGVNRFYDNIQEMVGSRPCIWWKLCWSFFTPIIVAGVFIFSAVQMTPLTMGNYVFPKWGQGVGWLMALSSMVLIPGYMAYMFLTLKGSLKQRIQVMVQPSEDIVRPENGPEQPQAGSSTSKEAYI
Turning to `O=C(O)[C@H]1CNC[C@@H](CCN/N=C/c2ccc(-c3ccc(Cl)cc3Cl)o2)C1` (racemic), the inhibition entry is “Active”. As for `O=C(O)[C@H]1CNC[C@@H](CN/N=C/c2ccc(-c3cc(C(F)(F)F)ccc3Cl)o2)C1` (racemic), the inhibition entry was “Active”. In the case of `O=C(O)[C@H]1CNC[C@@H](CCN/N=C/c2ccc(-c3ccc(C(F)(F)F)cc3Cl)o2)C1` (racemic), the inhibition result was “Active”. Take `O=C(O)C1=CCCN(CCON=C(c2ccccc2)c2ccccc2)C1`: the inhibition entry was “Active”.

The subject of the next test is Slc6a13 GABA transporter mGAT3 (Mus musculus). Description: Inhibition of mouse GAT3 expressed in HEK293 cells assessed as reduction in [3H]GABA uptake at 100 uM preincubated for 25 mins followed by [3H]GABA addition and measured after 4 mins by liquid scintillation counting method relative to control.
`O=C(O)[C@H]1CNC[C@@H](CN/N=C/c2ccc(-c3cc(C(F)(F)F)ccc3Cl)o2)C1` (racemic): the inhibition came out at 57%.

In the next test the test system is Betaine/GABA transporter BGT1 (Mus musculus). Description: Inhibition of mouse GAT2 expressed in HEK293 cells assessed as reduction in [3H]GABA uptake at 100 uM preincubated for 25 mins followed by [3H]GABA addition and measured after 10 mins by liquid scintillation counting method relative to control.
Take `O=C(O)[C@H]1CNC[C@@H](CN/N=C/c2ccc(-c3cc(C(F)(F)F)ccc3Cl)o2)C1` (racemic): the inhibition came out at 91%.
